Active and inactive are the calls of the source.
Experiments:
Rattus norvegicus [1] = experiment: Cardioprotective activity against ischemia-reperfusion injury in iv dosed Sprague-Dawley rat assessed as decrease in LDH release; assay type: functional, organism-based
Summary of the method: (§1)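 Rats undergo 45 min coronary artery occlusion followed by 90 min reperfusion. Compound is given iv 5 min before reperfusion at 1, 0.5 or 0.25 mg/kg. Prepared serum is assayed for CK, LDH and SOD activities and MDA content as injury indicators, versus sham and model groups.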

Rattus norvegicus [2] = experiment: Cardioprotective activity against ischemia-reperfusion injury in Sprague-Dawley rat assessed as decrease in creatine kinase release at 1 mg/kg, iv; assay type: functional, organism-based; design: dose 1 mg/kg; summary of the method: as §1
Rattus norvegicus [3] = experiment: Cardioprotective activity against ischemia-reperfusion injury in Sprague-Dawley rat assessed as decrease in malondialdehyde at 1 mg/kg, iv; assay type: functional, organism-based; design: dose 1 mg/kg; summary of the method: as §1
Rattus norvegicus [4] = experiment: Cardioprotective activity against ischemia-reperfusion injury in iv dosed Sprague-Dawley rat assessed as decrease in myocardial infarct size; assay type: functional, organism-based; conditions: Myocardium
Summary of the method: (§2)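 In vivo rat model: coronary artery ligated 45 min, then the ligature is loosened for 90 min of reperfusion. Compound is given as an iv bolus 5 min before reperfusion at 1, 0.5 or 0.25 mg/kg. Infarct size is expressed as a percentage of left ventricle area (IS/LV%). n = 8; compared against sham and model groups.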

Rattus norvegicus [5] = species: Rattus norvegicus; experiment: Cardioprotective activity against Langendorff perfused Sprague-Dawley rat heart assessed as increase in myocardial energy metabolism; assay type: functional, organism-based
Summary of the method: (§3)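 Isolated rat hearts: 20 min equilibration, then 30 min low-rate perfusion (0.5 ml/min), then 30 min reperfusion. Drug is added to the perfusate during the low-rate period only. After reperfusion, the heart tissue homogenate is assayed for Na+-K+ ATPase activity, lactate (LD) content and ATP content. n = 10; compared against sham and model groups.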

Rattus norvegicus [6] = species: Rattus norvegicus; experiment: Cardioprotective activity against Langendorff perfused Sprague-Dawley rat heart assessed as increase in relaxing coronary artery at 50 uM; assay type: functional, organism-based
Summary of the method: (§4)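 Isolated hearts are equilibrated 20 min, perfused at a low rate (0.5 ml/min) for 30 min with compound in the perfusate, then reperfused 30 min. Coronary flow at the start and at the end of reperfusion is expressed as a ratio to the end-of-equilibration value. n = 10.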

Rattus norvegicus [7] = species: Rattus norvegicus; experiment: Cardioprotective activity against Langendorff perfused Sprague-Dawley rat heart assessed as increase in ATP content in homogenates at 2 to 50 uM; assay type: functional; summary of the method: as §3
Rattus norvegicus [8] = experiment: Cardioprotective activity against ischemia-reperfusion injury in Sprague-Dawley rat assessed as decrease in LDH release at 1 mg/kg, iv; assay type: functional, organism-based; design: dose 1 mg/kg; summary of the method: as §1
Rattus norvegicus [9] = species: Rattus norvegicus; experiment: Cardioprotective activity against Langendorff perfused Sprague-Dawley rat heart assessed as increase in coronary flow at 2 to 50 uM; assay type: functional, organism-based; summary of the method: as §4
Rattus norvegicus [10] = experiment: Cardioprotective activity against ischemia-reperfusion injury in Sprague-Dawley rat assessed as decrease in myocardial infarct size at 1 mg/kg, iv; assay type: functional, organism-based; design: dose 1 mg/kg; conditions: Myocardium; summary of the method: as §2
Rattus norvegicus [11] = species: Rattus norvegicus; experiment: Cardioprotective activity against Langendorff perfused Sprague-Dawley rat heart assessed as increase in […]-K+ ATPase activity in homogenates at 2 to 50 uM; assay type: functional; summary of the method: as §3
Rattus norvegicus [12] = experiment: Cardioprotective activity against ischemia-reperfusion injury in Sprague-Dawley rat assessed as increase in SOD activity in serum at 1 mg/kg, iv; assay type: functional, organism-based; design: dose 1 mg/kg; summary of the method: as §1
Rattus norvegicus [13] = experiment: Cardioprotective activity against ischemia-reperfusion injury in iv dosed Sprague-Dawley rat assessed as increase in SOD activity in serum; assay type: functional, organism-based; summary of the method: as §1
Rattus norvegicus [14] = experiment: Cardioprotective activity against ischemia-reperfusion injury in iv dosed Sprague-Dawley rat assessed as decrease in creatine kinase release; assay type: functional, organism-based; summary of the method: as §1
Rattus norvegicus [15] = species: Rattus norvegicus; experiment: Cardioprotective activity against Langendorff perfused Sprague-Dawley rat heart assessed as decrease in lactic acid content in homogenates at 2 to 50 uM; assay type: functional; summary of the method: as §3
Rattus norvegicus [16] = species: Rattus norvegicus; experiment: Cardioprotective activity against Langendorff perfused Sprague-Dawley rat heart assessed as increase in relaxing coronary artery at 10 uM; assay type: functional, organism-based; summary of the method: as §4
Rattus norvegicus [17] = experiment: Cardioprotective activity against ischemia-reperfusion injury in iv dosed Sprague-Dawley rat assessed as decrease in malondialdehyde; assay type: functional, organism-based; summary of the method: as §1
Rattus norvegicus [18] = species: Rattus norvegicus; experiment: Cardioprotective activity against Langendorff perfused Sprague-Dawley rat heart assessed as increase in myocardial energy metabolism at 10 uM; assay type: functional, organism-based; summary of the method: as §3

Measured: Activity

COc1ccc(CN2CCN(Cc3ccc(C(=O)N=C(N)N)cc3[N+](=O)[O-])CC2)c(OC)c1OC
active: Rattus norvegicus [1] Dose-dependent effect | Rattus norvegicus [2] | Rattus norvegicus [3] | Rattus norvegicus [4] Dose-dependent effect | Rattus norvegicus [5] Dose-dependent effect | Rattus norvegicus [6] | Rattus norvegicus [7] | Rattus norvegicus [8] | Rattus norvegicus [9] | Rattus norvegicus [10] | Rattus norvegicus [11] | Rattus norvegicus [12] | Rattus norvegicus [13] Dose-dependent effect | Rattus norvegicus [14] Dose-dependent effect | Rattus norvegicus [15] | Rattus norvegicus [16] | Rattus norvegicus [17] Dose-dependent effect

CC(C)c1ccc(C(=O)N=C(N)N)cc1S(C)(=O)=O
active: Rattus norvegicus [2] | Rattus norvegicus [3] | Rattus norvegicus [18] | Rattus norvegicus [8] | Rattus norvegicus [10] | Rattus norvegicus [12] | Rattus norvegicus [16]

Reference: ChEMBL document CHEMBL1782034, “Design, synthesis and biological evaluation of novel substituted benzoylguanidine derivatives as potent Na+/H+ exchanger inhibitors” (Bioorg Med Chem Lett, 2009)
